Assay results from ChEMBL document CHEMBL1155837 (Bioorg Med Chem Lett, 2008).

What was measured:
[1] = tested on: Human alphaherpesvirus 2; assay: Antiviral activity against acyclovir-resistant HSV2 ACR in african green monkey Vero cells assessed as inhibition of virus plaque formation; format: functional, organism-based; details: Human alphaherpesvirus 2, ACR
How it was run: (§1)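 Vero cells were grown to density in DMEM with 10% fetal bovine serum, L-glutamine, penicillin and streptomycin, then preincubated 30 min with drug and kept in drug throughout. They were infected with 100 pfu per well, adsorbed 45 min and overlaid with 1.2% Avicel in DMEM. After 3 days, plaques were stained with crystal violet and counted.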

[2] = tested on: Human alphaherpesvirus 3; assay: Antiviral activity against TK+ VZV OKA infected HEL cells assessed as reduction in virus plaque formation after 5 days; format: functional, organism-based; details: Human alphaherpesvirus 3, OKA, 120 h
[3] = tested on: Human alphaherpesvirus 3; assay: Antiviral activity against thymidine kinase deficient VZV 07/1 infected HEL cells assessed as reduction in virus plaque formation after 5 days; format: functional, organism-based; details: Human alphaherpesvirus 3, 07/1, HEL, 120 h
[4] = tested on: Human alphaherpesvirus 3; assay: Antiviral activity against TK+ VZV YS infected HEL cells assessed as reduction in virus plaque formation after 5 days; format: functional, organism-based; details: Human alphaherpesvirus 3, YS, 120 h
[5] = tested on: Human alphaherpesvirus 2; assay: Antiviral activity against acyclovir-sensitive HSV2 HG32 in african green monkey Vero cells assessed as inhibition of virus plaque formation; format: functional, organism-based; details: Human alphaherpesvirus 2, HG32, Vero; how it was run: as §1
[6] = tested on: Human alphaherpesvirus 3; assay: Antiviral activity against thymidine kinase deficient VZV YS/R infected HEL cells assessed as reduction in virus plaque formation after 5 days; format: functional, organism-based; details: Human alphaherpesvirus 3, YS/R, 120 h
[7] = Cytotoxicity against HEL cells assessed as alteration of cell morphology; format: cell-based; details: human
How it was run: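 In HEL cells, the MCC is the minimal compound concentration producing a microscopically visible change in cell morphology.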

[8] = tested on: Human alphaherpesvirus 1; assay: Antiviral activity against HSV1 KOS in HEL cells assessed as inhibition of virus induced cytopathicity within 48 hrs; format: functional, organism-based; details: Human alphaherpesvirus 1, KOS
How it was run: (§2)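 Confluent HEL fibroblast cultures were inoculated with 100 CCID50 of virus per well. After 1 h adsorption, residual virus was removed and cells were incubated with serial dilutions of compound.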

[9] = Cytotoxicity against HEL cells assessed as inhibition of cell proliferation; format: cell-based; details: human
[10] = tested on: Human alphaherpesvirus 2; assay: Antiviral activity against HSV2 G in HEL cells assessed as inhibition of virus induced cytopathicity within 48 hrs; format: functional, organism-based; details: Human alphaherpesvirus 2, strain G; how it was run: as §2
[11] = tested on: Human alphaherpesvirus 1; assay: Antiviral activity against acyclovir-resistant and thymidine kinase deficient HSV1 KOS in HEL cells assessed as inhibition of virus induced cytopathicity within 48 hrs; format: functional, organism-based; details: Human alphaherpesvirus 1, KOS; how it was run: as §2
[12] = tested on: Human alphaherpesvirus 2; assay: Antiviral activity against HSV2; format: functional, organism-based

| Structure (SMILES) | EC50 [1] | EC50 [2] | EC50 [3] | EC50 [4] | EC50 [5] | EC50 [6] | MCC [7] | EC50 [8] | CC50 [9] | EC50 [10] | EC50 [11] | EC50 [12] |
| --- | --- | --- | --- | --- | --- | --- | --- | --- | --- | --- | --- | --- |
| C[C@H](NP(=O)(OCCOCn1cnc2c(=O)[nH]c(N)nc21)Oc1ccccc1)C(=O)OCc1ccccc1 (some centres not stated) | 15.5 µM | 0.72 µM | 1.8 µM | 1 µM | 20.3 µM | 0.59 µM | > 50 µM | 0.9 µM | > 100 µM | 1.4 µM | – | – |
| COC(=O)[C@H](C)NP(=O)(OCCOCn1cnc2c(=O)[nH]c(N)nc21)Oc1cccc2ccccc12 (some centres not stated) | 15 µM | 7.6 µM | 22 µM | 10.9 µM | 40.4 µM | 6.1 µM | > 50 µM | – | > 100 µM | – | 80 µM | – |
| COC(=O)[C@H](C)NP(=O)(OCCOCn1cnc2c(=O)[nH]c(N)nc21)Oc1ccccc1 (some centres not stated) | 18.7 µM | 19 µM | 24 µM | 20 µM | 43.1 µM | 16 µM | > 100 µM | – | 162 µM | 15 µM | 80 µM | ≥ 100 µM |
| Nc1nc2c(ncn2COCCOP(=O)(N[C@@H](Cc2ccccc2)C(=O)OCc2ccccc2)Oc2ccccc2)c(=O)[nH]1 (some centres not stated) | 33.2 µM | 5.2 µM | 8.4 µM | 6.6 µM | 20.3 µM | 10 µM | > 50 µM | – | 86.9 µM | 8 µM | > 100 µM | – |
| C[C@H](NP(=O)(OCCOCn1cnc2c(=O)[nH]c(N)nc21)Oc1cccc2ccccc12)C(=O)OCc1ccccc1 (some centres not stated) | 14.5 µM | 7.2 µM | 6.9 µM | 3.3 µM | 9.8 µM | – | > 50 µM | – | 20 µM | – | 11 µM | – |
| Nc1nc2c(ncn2COCCO)c(=O)[nH]1 [ACYCLOVIR] | > 100 µM | – | – | – | 6 µM | – | > 250 µM | – | 1350 µM | – | – | – |
